The values that follow come from ChEMBL document CHEMBL1153374, “Synthesis, anti-inflammatory, and antioxidant activities of 18beta-glycyrrhetinic acid derivatives as chemical mediators and xanthine oxidase inhibitors” (Bioorg Med Chem, 2009).

Calls of active or inactive are those of the source. The rule behind the calls is not given here.

Xanthine dehydrogenase/oxidase, sequence (P47989 whole entry): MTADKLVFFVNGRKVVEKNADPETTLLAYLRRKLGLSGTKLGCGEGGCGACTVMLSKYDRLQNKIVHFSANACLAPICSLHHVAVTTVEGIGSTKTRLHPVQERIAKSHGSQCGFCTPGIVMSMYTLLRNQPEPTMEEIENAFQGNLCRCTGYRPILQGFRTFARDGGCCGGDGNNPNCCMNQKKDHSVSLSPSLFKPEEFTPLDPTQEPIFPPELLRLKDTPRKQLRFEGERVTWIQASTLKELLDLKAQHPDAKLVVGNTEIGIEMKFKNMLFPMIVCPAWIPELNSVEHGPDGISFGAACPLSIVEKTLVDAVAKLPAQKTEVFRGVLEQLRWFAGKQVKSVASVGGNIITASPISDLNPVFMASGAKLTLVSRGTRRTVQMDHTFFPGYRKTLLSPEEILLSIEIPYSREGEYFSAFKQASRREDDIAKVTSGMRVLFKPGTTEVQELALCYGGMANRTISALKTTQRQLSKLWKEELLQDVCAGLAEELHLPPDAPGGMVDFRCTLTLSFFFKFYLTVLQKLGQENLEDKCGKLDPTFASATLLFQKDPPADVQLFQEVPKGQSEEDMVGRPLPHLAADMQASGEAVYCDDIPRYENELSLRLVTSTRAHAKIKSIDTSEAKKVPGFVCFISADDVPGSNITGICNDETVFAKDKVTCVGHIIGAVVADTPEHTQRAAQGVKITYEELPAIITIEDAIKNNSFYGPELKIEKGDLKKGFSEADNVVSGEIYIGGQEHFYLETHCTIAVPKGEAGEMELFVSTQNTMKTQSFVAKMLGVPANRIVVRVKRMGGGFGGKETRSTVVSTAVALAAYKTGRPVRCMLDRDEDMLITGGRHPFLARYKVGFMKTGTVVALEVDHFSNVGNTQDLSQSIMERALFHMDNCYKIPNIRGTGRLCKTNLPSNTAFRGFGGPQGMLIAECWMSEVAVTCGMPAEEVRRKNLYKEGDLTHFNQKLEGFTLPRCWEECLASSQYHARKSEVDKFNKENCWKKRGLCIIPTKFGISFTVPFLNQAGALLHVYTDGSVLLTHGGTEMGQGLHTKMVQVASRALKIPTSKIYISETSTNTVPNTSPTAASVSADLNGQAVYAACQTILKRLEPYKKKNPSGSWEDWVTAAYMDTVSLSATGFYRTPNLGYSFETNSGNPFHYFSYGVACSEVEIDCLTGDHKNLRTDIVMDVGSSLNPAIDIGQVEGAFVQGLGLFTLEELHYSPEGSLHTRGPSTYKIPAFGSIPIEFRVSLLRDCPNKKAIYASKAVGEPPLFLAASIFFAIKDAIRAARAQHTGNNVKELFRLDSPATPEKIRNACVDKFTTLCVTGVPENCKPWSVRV

The subject of the first series is RAW264.7. The experiment in a line: Inhibition of LPS-induced TNFalpha release in mouse RAW264.7 cells pretreated 1 hr before LPS challenge by enzyme immunoassay. It is filed as functional, cell-based. Put shortly:
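RAW 264.7 murine macrophages were incubated with compound (diluted from DMSO stock; final DMSO <0.5% v/v), then stimulated with LPS. Secreted TNF-α in culture supernatant was quantified by EIA kit. Data are means ± SD, n = 3–6. IC50 was taken from concentration–response curves.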
The term IC50 denotes the concentration at which inhibition is half-maximal. `C=C(C)[C@@H]1CC[C@]2(C)[C@H](C(=O)C=C3[C@@H]4C[C@@](C)(C(=O)OCc5ccccc5)CC[C@]4(C)CC[C@]32C)[C@@]1(C)CCC(=O)OC`: the IC50 came to 13.7 µM and the inhibition entry is “Dose-dependent effect”.
`CC1(C)[C@@H](O)CC[C@]2(C)[C@H]3C(=O)C=C4[C@@H]5C[C@@](C)(C(=O)O)CC[C@]5(C)CC[C@@]4(C)[C@]3(C)CC[C@@H]12` [ENOXOLONE]: the IC50 is 1.3 µM and the inhibition entry was “Dose-dependent effect”.
In the case of `O=c1c(-c2ccc(O)cc2)coc2cc(O)cc(O)c12` [GENISTEIN], the IC50 came out at 26.5 µM and the inhibition result was “Dose-dependent effect”.
Take `C=C(C)[C@@H]1CC[C@]2(C)[C@H](C(=O)C=C3[C@@H]4C[C@@](C)(C(=O)OC)CC[C@]4(C)CC[C@]32C)[C@@]1(C)CCC(=O)O`: the IC50 is 26.1 µM and the inhibition result is “Dose-dependent effect”.
`C=C(C)[C@@H]1CC[C@]2(C)[C@H](C(=O)C=C3[C@@H]4C[C@@](C)(C(=O)Nc5ccccc5)CC[C@]4(C)CC[C@]32C)[C@@]1(C)CCC(=O)OC`: the IC50 was 15.5 µM and the inhibition entry is “Dose-dependent effect”.
Turning to `C=C(C)[C@@H]1CC[C@]2(C)[C@H](C(=O)C=C3[C@@H]4C[C@@](C)(C(=O)Nc5ccccc5)CC[C@]4(C)CC[C@]32C)[C@@]1(C)CCC(=O)O`, the half-inhibitory concentration (IC50) was 27.7 µM and the inhibition result is “Dose-dependent effect”.
`C=C(C)[C@@H]1CC[C@]2(C)[C@H](C(=O)C=C3[C@@H]4C[C@@](C)(C(=O)OCc5ccccc5)CC[C@]4(C)CC[C@]32C)[C@@]1(C)CCC(=O)O`: the IC50 was 2.3 µM and the inhibition entry is “Dose-dependent effect”.

A further series addresses Xanthine dehydrogenase/oxidase (Homo sapiens, UniProt P47989). The experiment in a line: Inhibition of xanthine oxidase. An outline of the steps: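 Xanthine oxidase activity measured at 25 °C with xanthine as substrate, in 70 mM phosphate buffer (pH 7.5), following a modified published protocol. Compounds were taken from 30 mM DMSO stocks diluted in DMSO, with final DMSO below 0.5% (v/v).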
Consider `Oc1ncnc2[nH]ncc12` [ALLOPURINOL], for which the “inhibition (INH)” value is given as “Not Active”.
Take `CC1(C)C(=O)CC[C@]2(C)[C@H]3C(=O)C=C4[C@@H]5C[C@@](C)(C(=O)O)CC[C@]5(C)CC[C@@]4(C)[C@]3(C)CC[C@@H]12`: the “inhibition (INH)” value is “Not Active”.

A further series deals with Nucleic Acid. In words: Inhibition of superoxide anion induced DNA damage of Escherichia coli pBR322 at 300 uM by gel electrophoresis. It is filed as functional. An outline of the steps:
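Supercoiled pBR322 plasmid DNA (1 µg/µL) was exposed to xanthine (2 mM)/xanthine oxidase (0.7 U/mL) in 10 mM phosphate buffer, pH 7.4, with compound for 20 min at 37 °C. SOD and quercetin served as comparators. Mixtures were electrophoresed on 1.0% agarose with ethidium bromide (0.05 µg/mL) in TAE, 100 V, 30 min.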
Turning to `C=C(C)[C@@H]1CC[C@]2(C)[C@H](C(=O)C=C3[C@@H]4C[C@@](C)(C(=O)NC(C)C)CC[C@]4(C)CC[C@]32C)[C@@]1(C)CCC(=O)OC`, the inhibition entry is “Active”.
Same read-out and setting: with `C=C(C)[C@@H]1CC[C@]2(C)[C@H](C(=O)C=C3[C@@H]4C[C@@](C)(C(=O)O)CC[C@]4(C)CC[C@]32C)[C@@]1(C)CCC(=O)O` the entry was “Active”.
On to `C=C(C)[C@@H]1CC[C@]2(C)[C@H](C(=O)C=C3[C@@H]4C[C@@](C)(C(=O)OCc5ccccc5)CC[C@]4(C)CC[C@]32C)[C@@]1(C)CCC(=O)OC`, for which the inhibition entry was “Active”.
The same measure, in the same setting: with `C=C(C)[C@@H]1CC[C@]2(C)[C@H](C(=O)C=C3[C@@H]4C[C@@](C)(C(=O)NC(C)C)CC[C@]4(C)CC[C@]32C)[C@@]1(C)CCC(=O)O` the entry was “Active”; with `COC(=O)[C@@]1(C)CC[C@]2(C)CC[C@]3(C)C(=CC(=O)[C@@H]4[C@@]5(C)CCC(=O)OC(C)(C)[C@@H]5CC[C@]43C)[C@@H]2C1`, “Active”.
As for `CC1(C)C(=O)CC[C@]2(C)[C@H]3C(=O)C=C4[C@@H]5C[C@@](C)(C(=O)O)CC[C@]5(C)CC[C@@]4(C)[C@]3(C)CC[C@@H]12`, the inhibition result is “Active”.

For another series, the system named is Neutrophil. The experiment in a line: Inhibition of fMLP/cytochalasin B-stimulated super oxide anion generation in Sprague-Dawley rat neutrophils. Format: functional, cell-based. Put shortly: (§1)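 Peripheral blood neutrophils were isolated from Sprague-Dawley rats. Stimulus was fMLP (0.3 µM) with cytochalasin B (5 µg/mL) for 30 min, or PMA (3 nM). Superoxide was measured as SOD-inhibitable cytochrome c reduction. DPI was the reference inhibitor. IC50 was taken from concentration–response curves; means ± SD, n = 3–6.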
Turning to `C=C(C)[C@@H]1CC[C@]2(C)[C@H](C(=O)C=C3[C@@H]4C[C@@](C)(C(=O)O)CC[C@]4(C)CC[C@]32C)[C@@]1(C)CCC(=O)O`, inhibition was half-maximal at 7 µM (IC50) and the inhibition entry was “Dose-dependent effect”.
For `C=C(C)[C@@H]1CC[C@]2(C)[C@H](C(=O)C=C3[C@@H]4C[C@@](C)(C(=O)NC(C)C)CC[C@]4(C)CC[C@]32C)[C@@]1(C)CCC(=O)O`, 9.8 µM corresponded to half-maximal inhibition (IC50) and the inhibition result is “Dose-dependent effect”.
With `c1ccc2c(c1)[I+]c1ccccc1-2` [DIPHENYLENEIODONIUM CHLORIDE], the IC50 was determined as 2.7 µM and the inhibition entry was “Dose-dependent effect”.
For the compound `CC1(C)C(=O)CC[C@]2(C)[C@H]3C(=O)C=C4[C@@H]5C[C@@](C)(C(=O)O)CC[C@]5(C)CC[C@@]4(C)[C@]3(C)CC[C@@H]12`, the midpoint of inhibition, the IC50, lay at 10.3 µM and the inhibition result was “Dose-dependent effect”.

The next series has as its system Neutrophil. The experiment in a line: Inhibition of PMA-stimulated super oxide anion generation in Sprague-Dawley rat neutrophils. Format: functional, cell-based. Put shortly: as §1
As for `C=C(C)[C@@H]1CC[C@]2(C)[C@H](C(=O)C=C3[C@@H]4C[C@@](C)(C(=O)NC(C)C)CC[C@]4(C)CC[C@]32C)[C@@]1(C)CCC(=O)OC`, the IC50 came to 15.6 µM and the inhibition entry was “Dose-dependent effect”.
The corresponding values for `C=C(C)[C@@H]1CC[C@]2(C)[C@H](C(=O)C=C3[C@@H]4C[C@@](C)(C(=O)OCc5ccccc5)CC[C@]4(C)CC[C@]32C)[C@@]1(C)CCC(=O)OC` are 17 µM and “Dose-dependent effect”.
In the same order, the values of `COC(=O)[C@@]1(C)CC[C@]2(C)CC[C@]3(C)C(=CC(=O)[C@@H]4[C@@]5(C)CCC(=O)OC(C)(C)[C@@H]5CC[C@]43C)[C@@H]2C1` are 12.9 µM and “Dose-dependent effect”.
The corresponding values for `c1ccc2c(c1)[I+]c1ccccc1-2` [DIPHENYLENEIODONIUM CHLORIDE] are 1.8 µM and “Dose-dependent effect”.

Another series has as its system RAW264.7. The experiment in a line: Inhibition of LPS-induced iNOS protein expression in mouse RAW264.7 cells at 3 uM pretreated 1 hr before LPS challenge by Western blot. Format: functional, cell-based. Put shortly:
(§2)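 RAW 264.7 cells were pretreated 1 h with compound at 3 or 10 µM, then given LPS at 50 ng/mL for 24 h. Cells were washed with PBS, lysed in Laemmli SDS buffer and run on 10% SDS–PAGE, then transferred to PVDF and blocked in 5% milk/TBST. Blots were probed with monoclonal anti-iNOS (1:1000, 1 h) and HRP anti-mouse IgG (1:10,000), with ECL detection.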
In general terms: A western blot detects proteins with antibodies after separation by electrophoresis.
Turning to `C=C(C)[C@@H]1CC[C@]2(C)[C@H](C(=O)C=C3[C@@H]4C[C@@](C)(C(=O)NC(C)C)CC[C@]4(C)CC[C@]32C)[C@@]1(C)CCC(=O)OC`, the inhibition result was “Active”.

The test system of another series is Radical scavenging activity. In words: Antioxidant activity assessed as DPPH radical scavenging activity. Format: functional.
Take `C=C(C)[C@@H]1CC[C@]2(C)[C@H](C(=O)C=C3[C@@H]4C[C@@](C)(C(=O)NC(C)C)CC[C@]4(C)CC[C@]32C)[C@@]1(C)CCC(=O)OC`: the inhibition entry is “inactive”.
Turning to `C=C(C)[C@@H]1CC[C@]2(C)[C@H](C(=O)C=C3[C@@H]4C[C@@](C)(C(=O)O)CC[C@]4(C)CC[C@]32C)[C@@]1(C)CCC(=O)O`, the inhibition result is “inactive”.
As to `C=C(C)[C@@H]1CC[C@]2(C)[C@H](C(=O)C=C3[C@@H]4C[C@@](C)(C(=O)OCc5ccccc5)CC[C@]4(C)CC[C@]32C)[C@@]1(C)CCC(=O)OC`, the inhibition result was “inactive”.
Same read-out and setting: with `C=C(C)[C@@H]1CC[C@]2(C)[C@H](C(=O)C=C3[C@@H]4C[C@@](C)(C(=O)NC(C)C)CC[C@]4(C)CC[C@]32C)[C@@]1(C)CCC(=O)O` the entry was “inactive”.
For the compound `COC(=O)[C@@]1(C)CC[C@]2(C)CC[C@]3(C)C(=CC(=O)[C@@H]4[C@@]5(C)CCC(=O)OC(C)(C)[C@@H]5CC[C@]43C)[C@@H]2C1`, the inhibition result is “inactive”.
Still for that read-out and setting: the same measure for `Oc1ncnc2[nH]ncc12` [ALLOPURINOL]: “inactive”; for `CC1(C)C(=O)CC[C@]2(C)[C@H]3C(=O)C=C4[C@@H]5C[C@@](C)(C(=O)O)CC[C@]5(C)CC[C@@]4(C)[C@]3(C)CC[C@@H]12`: “inactive”.

The next series deals with RAW264.7. The experiment in a line: Inhibition of LPS-induced nitric oxide generation in mouse RAW264.7 cells pretreated 1 hr before LPS challenge by Griess method. Format: functional, cell-based. Put shortly:
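Plated RAW 264.7 cells were preincubated with compound for 1 h at 37 °C, then stimulated with LPS at 1 µg/mL for 24 h. Nitrite accumulated in the medium was measured by the Griess reaction. Results are % inhibition at a single concentration or IC50 from concentration curves. Data are means ± SD, n = 3–6. Final DMSO <0.5%.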
Turning to `C=C(C)[C@@H]1CC[C@]2(C)[C@H](C(=O)C=C3[C@@H]4C[C@@](C)(C(=O)NC(C)C)CC[C@]4(C)CC[C@]32C)[C@@]1(C)CCC(=O)OC`, the IC50 came to 13.1 µM.
In the case of `C=C(C)[C@@H]1CC[C@]2(C)[C@H](C(=O)C=C3[C@@H]4C[C@@](C)(C(=O)OCc5ccccc5)CC[C@]4(C)CC[C@]32C)[C@@]1(C)CCC(=O)OC`, the IC50 was greater than 30 µM.
As for `C=C(C)[C@@H]1CC[C@]2(C)[C@H](C(=O)C=C3[C@@H]4C[C@@](C)(C(=O)OC)CC[C@]4(C)CC[C@]32C)[C@@]1(C)CCC(=O)OC`, the 50% inhibitory concentration (IC50) is greater than 30 µM.
Same read-out and setting: with `CC(=N)NCc1cccc(CN)c1` [1400W] the figure was 1.5 µM.
Turning to `CC1(C)C(=O)CC[C@]2(C)[C@H]3C(=O)C=C4[C@@H]5C[C@@](C)(C(=O)O)CC[C@]5(C)CC[C@@]4(C)[C@]3(C)CC[C@@H]12`, the IC50 is greater than 30 µM.
As to `C=C(C)[C@@H]1CC[C@]2(C)[C@H](C(=O)C=C3[C@@H]4C[C@@](C)(C(=O)OC(C)C)CC[C@]4(C)CC[C@]32C)[C@@]1(C)CCC(=O)OC`, the IC50 was greater than 30 µM.

Another series concerns RAW264.7. The experiment in a line: Inhibition of LPS-induced iNOS protein expression in mouse RAW264.7 cells at 10 uM pretreated 1 hr before LPS challenge by Western blot. Format: functional, cell-based. An outline of the steps: as §2
As to `C=C(C)[C@@H]1CC[C@]2(C)[C@H](C(=O)C=C3[C@@H]4C[C@@](C)(C(=O)NC(C)C)CC[C@]4(C)CC[C@]32C)[C@@]1(C)CCC(=O)OC`, the inhibition entry was “Active”.
